Test results published in ChEMBL document CHEMBL1128495, “Synthetic chemical diversity: solid phase synthesis of libraries of C2 symmetric inhibitors of HIV protease containing diamino diol and diamino alcohol cores” (J Med Chem, 1995).

Columns and labels:
[1] = molecular target: Human immunodeficiency virus type 1 protease (Human immunodeficiency virus 1, UniProt Q72874); test: Inhibition of HIV protease
Summary of the method: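 Fluorometric HIV protease activity assay on unpurified samples. Concentrations were calculated from the weight of unpurified material, with no correction for impurities. Each sample was tested at 3–5 concentrations where feasible, and IC50 was derived from the percent-inhibition data.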

[2] = molecular target: Human immunodeficiency virus type 1 protease (Human immunodeficiency virus 1) (UniProt Q72874); test: Inhibitory activity against HIV Protease at a dose of 0.5 nM
Summary of the method: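 Fluorometric HIV protease activity assay run on an unpurified sample. Concentration was based on the weight of unpurified material, with no correction for impurities. Percent inhibition was read at a single concentration of 0.5 nM.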

IC50 [1] [nM]	inhibition [2] [%]	Structure (SMILES)
< 1	71	COc1cc(CC(=O)N[C@H](C(=O)N[C@@H](Cc2ccccc2)C[C@H](O)[C@H](Cc2ccccc2)NC(=O)[C@@H](NC(=O)Cc2cc(OC)c(OC)c(OC)c2)C(C)C)C(C)C)cc(OC)c1OC
< 1	43	CC(C)[C@H](NC(=O)CC1NC(=O)NC1=O)C(=O)N[C@@H](Cc1ccccc1)C[C@H](O)[C@H](Cc1ccccc1)NC(=O)[C@@H](NC(=O)CC1NC(=O)NC1=O)C(C)C (some centres undefined)
< 1	–	CC(C)[C@H](NC(=O)CSc1ncccn1)C(=O)N[C@@H](Cc1ccccc1)C[C@H](O)[C@H](Cc1ccccc1)NC(=O)[C@@H](NC(=O)CSc1ncccn1)C(C)C
160	–	CC(C)[C@H](NC(=O)C(O)(c1ccccc1)c1ccccc1)C(=O)N[C@@H](Cc1ccccc1)C[C@H](O)[C@H](Cc1ccccc1)NC(=O)[C@@H](NC(=O)C(O)(c1ccccc1)c1ccccc1)C(C)C
< 1	40	CC(C)[C@H](NC(=O)Cc1csc(N)n1)C(=O)N[C@@H](Cc1ccccc1)C[C@H](O)[C@H](Cc1ccccc1)NC(=O)[C@@H](NC(=O)Cc1csc(N)n1)C(C)C
13	–	Cc1nc(C)c(C(=O)N[C@H](C(=O)N[C@@H](Cc2ccccc2)C[C@H](O)[C@H](Cc2ccccc2)NC(=O)[C@@H](NC(=O)c2sc(C)nc2C)C(C)C)C(C)C)s1
6400	–	CC(C)[C@H](NC(=O)C(O)(c1ccccc1)c1ccccc1)C(=O)N[C@@H](Cc1ccccc1)[C@@H](O)[C@H](O)[C@H](Cc1ccccc1)NC(=O)[C@@H](NC(=O)C(O)(c1ccccc1)c1ccccc1)C(C)C
860	–	Cc1nc(C)c(C(=O)N[C@H](C(=O)N[C@@H](Cc2ccccc2)[C@@H](O)[C@H](O)[C@H](Cc2ccccc2)NC(=O)[C@@H](NC(=O)c2sc(C)nc2C)C(C)C)C(C)C)s1

Structure (SMILES)	IC50 [1] [nM]	inhibition [2] [%]
CC(C)[C@H](NC(=O)Cc1csc(N)n1)C(=O)N[C@@H](Cc1ccccc1)[C@@H](O)[C@H](O)[C@H](Cc1ccccc1)NC(=O)[C@@H](NC(=O)Cc1csc(N)n1)C(C)C	12	–
CC(C)[C@H](NC(=O)CC1NC(=O)NC1=O)C(=O)N[C@@H](Cc1ccccc1)[C@@H](O)[C@H](O)[C@H](Cc1ccccc1)NC(=O)[C@@H](NC(=O)CC1NC(=O)NC1=O)C(C)C (some centres undefined)	9.6	33
